Test results as given in ChEMBL document CHEMBL1155261, “Synthesis and biological evaluation of SANT-2 and analogues as inhibitors of the hedgehog signaling pathway” (Bioorg Med Chem, 2009).

Tests used:
[1] = biological target: Sonic hedgehog protein (Mus musculus) (UniProt Q62226); experiment: Ratio of compound IC50 to cyclopamine IC50 for inhibition of SHH in mouse Shh-Light2 cells; assay type: functional, cell-based; conditions: Shh Light II
Oryzias latipes [2] = experiment: Teratogenic activity in Oryzias latipes CAB embryo assessed as induction of cyclopia phenotype at 0.01 to 100 uM; assay type: organism-based; conditions: in vivo
How it was run: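 CAB-strain medaka kept at 26 °C on a 14:10 h light/dark cycle. Fertilized eggs exposed from 4–5 hpf to 5 days post fertilisation at 26 °C in tap water (pH 8–8.2) with 0.1% methylene blue. Compounds added from ethanol stocks at 1% final solvent; controls received 1% ethanol. Embryos inspected visually for cyclopia (reduced eye distance).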

Oryzias latipes [3] = experiment: Teratogenic activity in Oryzias latipes embryo assessed as induction of cyclopia phenotype at 12.5 uM; assay type: organism-based; conditions: in vivo
How it was run: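 Medaka (CAB strain) fertilized eggs, collected within 1–2 h post fertilization, exposed from 4–5 hpf to 5 days post fertilisation at 26 °C in tap water (pH 8–8.2) with 0.1% methylene blue; compounds added from ethanol stocks, final 1% ethanol, controls 1% ethanol. Tested range 0.01–100 µM. Embryos visually scored for cyclopia (reduced eye distance).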

| Structure (SMILES) | Ratio IC50 [1] | Activity (Oryzias latipes [2]) | Activity (Oryzias latipes [3]) |
| --- | --- | --- | --- |
| O=C(Nc1ccc(Cl)c(-c2nc3ccccc3[nH]2)c1)c1cccc(C(F)(F)F)c1 | 11 | Non-toxic | – |
| CC1=C2C[C@H]3[C@@H](CC=C4C[C@@H](O)CC[C@@]43C)[C@@H]2CC[C@]12O[C@@H]1C[C@H](C)CN[C@H]1[C@H]2C [CYCLOPAMINE] | 11 | Non-toxic | Toxic |
| O=C(Nc1ccc(Cl)c(-c2nc3ccccc3[nH]2)c1)c1ccc(Cl)cc1 | 5.9 | – | – |
| N#Cc1ccc(C(=O)Nc2ccc(Cl)c(-c3nc4ccccc4[nH]3)c2)cc1 | 7.1 | – | – |
| CCOc1cc(C(=O)Nc2ccc(Cl)c(-c3nc4ccccc4[nH]3)c2)cc(OCC)c1OCC | – | Non-toxic | – |
| COc1cc(C(=O)Nc2ccc(Cl)c(-c3nc4ccccc4[nH]3)c2)cc(OC)c1OC | – | Non-toxic | – |

Now from value to compound, other results behind:

| Ratio IC50 [1] | Structure (SMILES) | Activity (Oryzias latipes [2]) | Activity (Oryzias latipes [3]) |
| --- | --- | --- | --- |
| 1 | CCOc1cc(C(=O)Nc2cccc(-c3nc4ccccc4[nH]3)c2)cc(OCC)c1OCC | – | – |
| 6.9 | CN(C)c1ccc(C(=O)Nc2ccc(Cl)c(-c3nc4ccccc4[nH]3)c2)cc1 | – | – |
| 8 | O=C(Nc1ccc(Cl)c(-c2nc3ccccc3[nH]2)c1)c1ccccc1 | – | – |
| 11 | COc1ccc(C(=O)Nc2ccc(Cl)c(-c3nc4ccccc4[nH]3)c2)cc1 | – | – |
| 1.5 | COc1ccccc1C(=O)Nc1ccc(Cl)c(-c2nc3ccccc3[nH]2)c1 | – | – |
| 5.2 | O=C(Nc1ccc(Cl)c(-c2nc3ccccc3[nH]2)c1)c1ccc(F)cc1 | – | – |
